Measured values of several laboratories.
Each line is one published result; the experiments were not run side by side.
Target: Cytochrome P450 3A4 (CYP3A4, Homo sapiens, UniProt P08684)

| SMILES | test | system | setting | measurement | value |
| --- | --- | --- | --- | --- | --- |
| COC(=O)C1CCN(C(=O)Cc2ccc(NCc3cnc4nc(N)nc(N)c4n3)cc2)CC1 | enzyme activity, inhibitor, luciferase | – | 10 µM | inhibition | -1.83% |
| CC(=O)c1cccc(OCc2cc(C(=O)N(C)[C@@H](C)c3ccccn3)no2)c1 | enzyme activity, inhibitor | human, liver microsomes | – | IC50 | 27 µM |
| CC(C)(C)OC(=O)N[C@H](CSCCC(=O)NCc1cccnc1)Cc1c[nH]c2ccccc12 | thermal stability | – | – | ΔTm | 0.2 °C |
| COc1cc2c(c(OC)c1OC)-c1c(cc3c(c1OC)OCO3)[C@H](OC(=O)c1ccccc1)[C@@](C)(O)[C@@H](C)C2 | enzyme activity, inhibitor | – | 15 min, pH 7.4 | IC50 | 25 µM |
| NCCCCCC(=O)NCc1cccnc1 | thermal stability | – | – | ΔTm | -0.2 °C |
| C=CC(=O)Nc1cc(Nc2nccc(Nc3cc(Cl)c(F)cc3C(C)(C)O)n2)c(OC)cc1N1CC[C@@H](N(C)C)C1 | enzyme activity, inhibitor | human, liver microsomes | 10 µM | inhibition | 24.3% |
| CCN(Cc1cnc2nc(N)nc(N)c2n1)c1ccc(C(=O)N2CCC(C(=O)OC)CC2)cc1 | enzyme activity, inhibitor, luciferase | – | 10 µM | inhibition | -13.9% |
| CC1(C)CCC2(CC1)N[C@@H](C(=O)N[C@@H]1CC[C@@H](C(N)=O)OC1)[C@H](c1ccnc(Cl)c1F)[C@]21C(=O)Nc2cc(Cl)ccc21 | enzyme activity, inhibitor | human, liver microsomes | with preincubation, midazolam probe | kinact | 0.00103 s⁻¹ |
| COC(=O)C1CCN(C(=O)c2ccc(N(CCO)Cc3cnc4nc(N)nc(N)c4n3)cc2)CC1 | enzyme activity, inhibitor, luciferase | – | 10 µM | inhibition | -27.6% |
| CC(C)(C)OC(=O)N[C@H](CSCCC(=O)NCc1cccnc1)CC1CCCCC1 | thermal stability | – | – | ΔTm | -2 °C |
| CCc1cc(/C(C)=N/OCc2ccc(C3CCCCC3)c(C(F)(F)F)c2)ccc1CN1CC(C(=O)O)C1 | enzyme activity, inhibitor | human, liver microsomes | 200 µM, 20 min, testosterone probe | inhibition | 72.7% |
| O=C(N[C@H](Cc1c[nH]c2ccccc12)C(=O)Nc1ccncc1)c1ccc(-c2cc(F)ccc2F)cc1F | enzyme activity, inhibitor | human, liver microsomes | 1 µM | inhibition | 74% |
| CCOC(=O)C1CCN(C(=O)c2ccc(N(CC)Cc3cnc4nc(N)nc(N)c4n3)cc2)CC1 | enzyme activity, inhibitor, luciferase | – | 10 µM | inhibition | -13.6% |
